According to ChEMBL document CHEMBL1138558, “Synthesis of some new 1,2,4-triazoles, their Mannich and Schiff bases and evaluation of their antimicrobial activities” (2009):
Activity calls are given as the source filed them. The calls are words filed in the database; no cut-off is given here.

Tests used:
Type in all cases: functional
[1] = test system: Candida albicans; assay: Antimicrobial activity against Candida albicans ATCC 60193 at 5 ug after 18 hrs by agar-well diffusion method; settings: ATCC 60193, 18 h, read-out: IZ
How it was run: (§1)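 Yeast suspended in Mueller Hinton broth and diluted to about 10⁶ cfu/mL, then flood-inoculated onto Sabouraud Dextrose Agar and dried. 5-mm wells cut with a sterile cork-borer and filled with test substance. Plates incubated 18 h at 35 °C. Read-out is the zone of inhibition.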

[2] = test system: Candida tropicalis; assay: Antimicrobial activity against Candida tropicalis ATCC 13803 at 5 ug after 18 hrs by agar-well diffusion method; settings: ATCC 13803, 18 h, read-out: IZ; how it was run: as §1
[3] = test system: Candida albicans; assay: Antimicrobial activity against Candida albicans ATCC 60193 at 10 mg/mL after 18 hrs by agar-well diffusion method
How it was run: (§2)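 Candida cultures were suspended in Mueller Hinton broth at about 10⁶ cfu/mL, flood-inoculated onto Sabouraud dextrose agar and dried. Test solution was loaded into 5-mm wells bored in the agar. Plates were incubated 18 h at 35 °C, and activity was scored as the inhibition zone around each well.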

[4] = test system: Pseudomonas aeruginosa; assay: Antimicrobial activity against Pseudomonas aeruginosa ATCC 27853 at 10 mg/mL after 18 hrs by agar-well diffusion method
How it was run: (§3)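 Agar-well diffusion: each bacterium suspended in Mueller Hinton broth at about 10⁶ cfu/mL, flood-inoculated onto Mueller Hinton agar and dried. 5-mm wells were cut with a sterile cork-borer and filled with the test solution. Plates were incubated 18 h at 35 °C. The read-out was the diameter of the inhibition zone.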

[5] = test system: Enterococcus faecalis; assay: Antimicrobial activity against Enterococcus faecalis ATCC 29212 at 10 mg/mL after 18 hrs by agar-well diffusion method; how it was run: as §3
[6] = test system: Escherichia coli; assay: Antimicrobial activity against Escherichia coli ATCC 25922 at 10 mg/mL after 18 hrs by agar-well diffusion method; how it was run: as §3
[7] = test system: Bacillus cereus; assay: Antimicrobial activity against Bacillus cereus 702 Roma at 10 mg/mL after 18 hrs by agar-well diffusion method; how it was run: as §3
[8] = test system: Staphylococcus aureus; assay: Antimicrobial activity against Staphylococcus aureus ATCC 25923 at 10 mg/mL after 18 hrs by agar-well diffusion method; how it was run: as §3
[9] = test system: Candida tropicalis; assay: Antimicrobial activity against Candida tropicalis ATCC 13803 at 10 mg/mL after 18 hrs by agar-well diffusion method; how it was run: as §2
[10] = test system: Yersinia pseudotuberculosis; assay: Antimicrobial activity against Yersinia pseudotuberculosis ATCC 911 at 10 mg/mL after 18 hrs by agar-well diffusion method
How it was run: (§4)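 Bacteria suspended in Mueller Hinton broth at about 10⁶ cfu/mL, flood-inoculated onto Mueller Hinton agar and dried. Test substance placed into 5-mm wells bored with a sterile cork-borer. Incubation 18 h at 35 °C, then the inhibition zone around each well measured.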

[11] = test system: Yersinia pseudotuberculosis; assay: Antimicrobial activity against Yersinia pseudotuberculosis ATCC 911 at 10 ug after 18 hrs by agar-well diffusion method; settings: ATCC 911, 18 h, read-out: IZ; how it was run: as §4
[12] = test system: Escherichia coli; assay: Antimicrobial activity against Escherichia coli ATCC 25922 at 10 ug after 18 hrs by agar-well diffusion method; settings: ATCC 25922, 18 h, read-out: IZ; how it was run: as §4
[13] = test system: Bacillus cereus; assay: Antimicrobial activity against Bacillus cereus 702 Roma at 10 ug after 18 hrs by agar-well diffusion method; settings: read-out: IZ
[14] = test system: Staphylococcus aureus; assay: Antimicrobial activity against Staphylococcus aureus ATCC 25923 at 10 ug after 18 hrs by agar-well diffusion method; settings: ATCC 25923, 18 h, read-out: IZ
[15] = test system: Enterococcus faecalis; assay: Antimicrobial activity against Enterococcus faecalis ATCC 29212 at 10 ug after 18 hrs by agar-well diffusion method; settings: ATCC 29212, 18 h, read-out: IZ
[16] = test system: Pseudomonas aeruginosa; assay: Antimicrobial activity against Pseudomonas aeruginosa ATCC 27853 at 10 ug after 18 hrs by agar-well diffusion method; settings: ATCC 27853, 18 h, read-out: IZ

OC(Cn1cncn1)(Cn1cncn1)c1ccc(F)cc1F [FLUCONAZOLE]
zone of inhibition at 5 µg/disc [1]: 25 mm
zone of inhibition at 5 µg/disc [2]: 25 mm

O=C(CSc1nnc(-c2ccncc2)n1-c1ccccc1)N/N=C/c1ccncc1
inhibition zone (IZ) [3]: inactive
inhibition zone (IZ) [4]: inactive
inhibition zone (IZ) [5]: inactive
inhibition zone (IZ) [6]: inactive
inhibition zone (IZ) [7]: inactive
inhibition zone (IZ) [8]: inactive
inhibition zone (IZ) [9]: inactive
inhibition zone (IZ) [10]: inactive

S=c1n(CN2CCN(Cn3nc(-c4ccncc4)n(-c4ccccc4)c3=S)CC2)nc(-c2ccncc2)n1-c1ccccc1
inhibition zone (IZ) [3]: inactive
inhibition zone (IZ) [4]: inactive
inhibition zone (IZ) [5]: inactive
inhibition zone (IZ) [6]: inactive
inhibition zone (IZ) [7]: inactive
inhibition zone (IZ) [8]: inactive
inhibition zone (IZ) [9]: inactive
inhibition zone (IZ) [10]: inactive

Sc1nnc(-c2ccncc2)n1-c1ccccc1
inhibition zone (IZ) [3]: inactive
inhibition zone (IZ) [4]: inactive
inhibition zone (IZ) [5]: inactive
inhibition zone (IZ) [6]: inactive
inhibition zone (IZ) [7]: inactive
inhibition zone (IZ) [8]: inactive
inhibition zone (IZ) [9]: inactive
inhibition zone (IZ) [10]: inactive

CC1(C)S[C@@H]2[C@H](NC(=O)[C@H](N)c3ccccc3)C(=O)N2[C@H]1C(=O)O [AMPICILLIN]
zone of inhibition at 10 µg/disc [11]: 18 mm
zone of inhibition at 10 µg/disc [12]: 10 mm
zone of inhibition at 10 µg/disc [13]: 15 mm
zone of inhibition at 10 µg/disc [14]: 35 mm
zone of inhibition at 10 µg/disc [15]: 10 mm
zone of inhibition at 10 µg/disc [16]: 18 mm

Cc1ccc(Nc2nnc(CSc3nnc(-c4ccncc4)n3-c3ccccc3)s2)cc1
inhibition zone (IZ) [3]: inactive
zone of inhibition at 10000 µg/mL ([4]; ATCC 27853, 18 h, read-out: IZ): 35 mm
zone of inhibition at 10000 µg/mL ([5]; ATCC 29212, 18 h, read-out: IZ): 20 mm
zone of inhibition at 10000 µg/mL ([6]; ATCC 25922, 18 h, read-out: IZ): 31 mm
zone of inhibition at 10000 µg/mL ([7]; read-out: IZ): 20 mm
zone of inhibition at 10000 µg/mL ([8]; ATCC 25923, 18 h, read-out: IZ): 25 mm
inhibition zone (IZ) [9]: inactive
zone of inhibition at 10000 µg/mL ([10]; ATCC 911, 18 h, read-out: IZ): 22 mm

Cc1ccc(NC(=S)NNC(=O)CSc2nnc(-c3ccncc3)n2-c2ccccc2)cc1
zone of inhibition at 10000 µg/mL ([3]; ATCC 60193, 18 h, read-out: IZ): 7 mm
inhibition zone (IZ) [4]: inactive
inhibition zone (IZ) [5]: inactive
inhibition zone (IZ) [6]: inactive
inhibition zone (IZ) [7]: inactive
inhibition zone (IZ) [8]: inactive
zone of inhibition at 10000 µg/mL ([9]; ATCC 13803, 18 h, read-out: IZ): 7 mm
inhibition zone (IZ) [10]: inactive
